These results are taken from ChEMBL document CHEMBL4715682, “Potent trifluoromethoxy, trifluoromethylsulfonyl, trifluoromethylthio and pentafluorosulfanyl containing (1,3,4-oxadiazol-2-yl)benzamides against drug-resistant Gram-positive bacteria” (RSC Med Chem, 2020).

Assay type in all cases: functional
Assay [1] has as its system Staphylococcus aureus. The experiment in a line: Antibacterial activity against methicillin-resistant Staphylococcus aureus ATCC 33592 assessed as inhibition of visible bacterial growth incubated for 18 to 20 hrs by CLSI method. Particulars: time 18-20 hrs. The essentials: (§1)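 CLSI broth microdilution. Strains grown aerobically overnight on tryptic soy agar at 37 °C, adjusted to 0.5 McFarland and diluted in cation-adjusted Mueller–Hinton broth to about 5×10^5 CFU/mL. Compounds and control drugs serially diluted across the plate. Incubated aerobically at 37 °C for 18-20 h. MIC is the lowest concentration with no visible growth.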

Assay [2] deals with Staphylococcus aureus. The experiment in a line: Antibacterial activity against Staphylococcus aureus ATCC 25923 assessed as inhibition of visible bacterial growth incubated for 18 to 20 hrs by CLSI method. To be noted: time 18-20 hrs. The essentials:
as §1

The test system of assay [3] is Listeria monocytogenes. The experiment in a line: Antibacterial activity against Listeria monocytogenes ATCC 19111 assessed as inhibition of visible bacterial growth incubated for 18 to 20 hrs by CLSI method. Particulars: time 18-20 hrs. An outline of the steps:
(§2)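 Broth microdilution per CLSI. Strains grown aerobically overnight on TSA at 37 °C, suspended to 0.5 McFarland, diluted in CAMHB to about 5×10^5 CFU/mL. Agents serially diluted across plate; aerobic incubation 37 °C for 18-20 h. MIC = lowest concentration completely preventing visible growth.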

The subject of assay [4] is Staphylococcus aureus. Put plainly: Antibacterial activity against vancomycin-resistant Staphylococcus aureus 12 assessed as inhibition of visible bacterial growth incubated for 18 to 20 hrs by CLSI method. To be noted: time 18-20 hrs. The essentials: as §1
Assay [5] has as its system Staphylococcus aureus. The experiment in a line: Antibacterial activity against methicillin-sensitive Staphylococcus aureus NRS 107 assessed as inhibition of visible bacterial growth incubated for 18 to 20 hrs by CLSI method. Particulars: time 18-20 hrs. The essentials: as §1
Assay [6] concerns Staphylococcus aureus. Put plainly: Antibacterial activity against methicillin-resistant Staphylococcus aureus NRS382 assessed as inhibition of visible bacterial growth incubated for 18 to 20 hrs by CLSI method. Particulars: time 18-20 hrs. The essentials: as §1
In assay [7] the test system is Staphylococcus aureus. Put plainly: Antibacterial activity against methicillin-sensitive Staphylococcus aureus ATCC 6538 assessed as inhibition of visible bacterial growth incubated for 18 to 20 hrs by CLSI method. Particulars: time 18-20 hrs. The essentials:
as §1

In assay [8] the test system is Staphylococcus aureus. The experiment in a line: Antibacterial activity against vancomycin-resistant Staphylococcus aureus 10 assessed as inhibition of visible bacterial growth incubated for 18 to 20 hrs by CLSI method. To be noted: time 18-20 hrs. An outline of the steps: as §1
Assay [9] relates to Staphylococcus aureus. The experiment in a line: Antibacterial activity against methicillin-resistant Staphylococcus aureus NRS386 assessed as inhibition of visible bacterial growth incubated for 18 to 20 hrs by CLSI method. Particulars: time 18-20 hrs. An outline of the steps: as §1
Assay [10] deals with Staphylococcus aureus. The experiment in a line: Antibacterial activity against methicillin-resistant Staphylococcus aureus NRS384 assessed as inhibition of visible bacterial growth incubated for 18 to 20 hrs by CLSI method. To be noted: time 18-20 hrs. An outline of the steps: as §1
Assay [11] has as its system Staphylococcus aureus. The experiment in a line: Antibacterial activity against methicillin-resistant Staphylococcus aureus NRS387 assessed as inhibition of visible bacterial growth incubated for 18 to 20 hrs by CLSI method. Particulars: time 18-20 hrs. An outline of the steps:
as §1

Assay [12] relates to Staphylococcus aureus. Put plainly: Antibacterial activity against methicillin-resistant Staphylococcus aureus NRS123 assessed as inhibition of visible bacterial growth incubated for 18 to 20 hrs by CLSI method. Particulars: time 18-20 hrs. An outline of the steps:
as §1

Assay [13] deals with Staphylococcus aureus. The experiment in a line: Antibacterial activity against methicillin-resistant Staphylococcus aureus NRS385 assessed as inhibition of visible bacterial growth incubated for 18 to 20 hrs by CLSI method. To be noted: time 18-20 hrs. The essentials: as §1
Assay [14] relates to Staphylococcus aureus. Put plainly: Antibacterial activity against methicillin-resistant Staphylococcus aureus NRS 119 assessed as inhibition of visible bacterial growth incubated for 18 to 20 hrs by CLSI method. Particulars: time 18-20 hrs. The essentials:
as §1

Assay [15] deals with Staphylococcus aureus. Put plainly: Antibacterial activity against methicillin-resistant Staphylococcus aureus NRS383 assessed as inhibition of visible bacterial growth incubated for 18 to 20 hrs by CLSI method. To be noted: time 18-20 hrs. An outline of the steps: as §1
The subject of assay [16] is Staphylococcus aureus. Put plainly: Antibacterial activity against methicillin-resistant Staphylococcus aureus ATCC 33592 assessed as reduction in bacterial count at 3 x MIC incubated upto 24 hrs by time kill analysis. To be noted: time hrs <=24. An outline of the steps:
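Time-kill assay. […] Samples taken at 0, 2, 4, 8, 12 and 24 h, serially diluted in PBS and plated on tryptic soy agar. Viable CFU/mL counted after 18-20 h at 37 °C.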

For assay [17], the system named is Staphylococcus epidermidis. Put plainly: Antibacterial activity against Staphylococcus epidermidis NRS101 assessed as inhibition of visible bacterial growth incubated for 18 to 20 hrs by CLSI method. Particulars: time 18-20 hrs. The essentials: as §2
The test system of assay [18] is Staphylococcus aureus. Put plainly: Bactericidal activity against methicillin-resistant Staphylococcus aureus ATCC 33592 assessed as reduction in bacterial growth incubated for 18 hrs by CLSI method.

Converted amounts (≈) assume the structure as drawn.

For `O=C(Nc1nnc(-c2cccs2)o1)c1cccc(C(F)(F)F)n1`, the minimum inhibitory concentration (MIC) in assay [1] and in assay [2] was 16 µg/mL (≈ 47 µM) each time.

Turning to `O=C(Nc1nnc(-c2cccs2)o1)c1ccc(C(F)(F)F)cc1`, the MIC in [1] and in assay [2] was 2 µg/mL (≈ 5.89 µM) each time.

For the molecule `O=C(Nc1nnc(-c2cccs2)o1)c1ccc([N+](=O)[O-])cc1`, the MIC was found to be 8 µg/mL (≈ 25.3 µM) in [1] and 4 µg/mL (≈ 12.6 µM) in assay [2].

Turning to `O=C(Nc1nnc(-c2cccs2)o1)c1ccc(SC(F)F)cc1`, the minimum inhibitory concentration (MIC) in assay [1] and in assay [2] was 4 µg/mL (≈ 11.3 µM) each time.

With `O=C(Nc1nnc(-c2cccs2)o1)c1ccc(C(F)(F)F)cn1`, the MIC is 32 µg/mL (≈ 94 µM) in assay [1] and 64 µg/mL (≈ 188 µM) in assay [2].

As to `CC(=O)NC[C@H]1CN(c2ccc(N3CCOCC3)c(F)c2)C(=O)O1` [LINEZOLID], the MIC in assay [3] was 0.5 µg/mL (≈ 1.48 µM); in assay [4], > 64 µg/mL; in [5], 0.5 µg/mL (≈ 1.48 µM); in assay [6], 1 µg/mL (≈ 2.96 µM); in assay [7], 0.5 µg/mL (≈ 1.48 µM); in [8] it was > 64 µg/mL. For the same molecule, the minimum inhibitory concentration (MIC) was 1 µg/mL (≈ 2.96 µM) in [9]; 1 µg/mL (≈ 2.96 µM) in assay [10]; 1 µg/mL (≈ 2.96 µM) in assay [11]; 1 µg/mL (≈ 2.96 µM) in [12]; 1 µg/mL (≈ 2.96 µM) in [13]; > 64 µg/mL in [14]. Besides, the minimum inhibitory concentration (MIC) in assay [15] and in assay [17] was 1 µg/mL (≈ 2.96 µM) each time. The Activity in assay [16] amounted to 1.7 log10CFU/ml. In [18], the MBC was > 128 µg/mL.

With `O=C(Nc1nnc(-c2cccs2)o1)c1ccc(C(F)(F)F)s1`, the MIC in assay [1] was 2 µg/mL (≈ 5.79 µM); in assay [2], 4 µg/mL (≈ 11.6 µM).

In general, MIC refers to the lowest concentration found to suppress growth. In general, MBC refers to the smallest concentration meeting the test's criterion for killing.
